The text below walks through data of ChEMBL document CHEMBL3739298, “(9βH)-Pimaranes and Derivatives from the Tuber of Icacina trichantha” (J Nat Prod, 2015).

Molecules are shown by their SMILES.

For one experiment, the system named is MDA-MB-435. Briefly: Cytotoxicity against human MDA-MB-435 cells after 72 hrs by cell proliferation assay. Conditions: Homo sapiens, MDA-MB-435, 72 h; read-out: IC50; call rule not given here. In kind it is functional, cell-based. The gist of the method: (§1)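 Cells from ATCC grown at 37 °C, 5% CO2 in RPMI 1640 with 10% FBS, penicillin 100 units/mL, streptomycin 100 μg/mL. Log-phase cells trypsinized, washed twice, seeded at 5000/well, left overnight. DMSO-dissolved samples tested at 20, 4, 0.8, 0.16, 0.032 μM (final DMSO 0.5%) for 72 h at 37 °C. Viable cells read by MTS-type absorbance assay; IC50 relative to DMSO control.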
As for `CO[C@@]12OC[C@@H](O)[C@]1(C)CC[C@@H]1C2=C[C@H]2OC(=O)[C@]3(C)[C@H]2[C@]12CCC3(O)OC2`, the half-inhibitory concentration (IC50) was 7.04 µM.

Staying with this experiment, now noted: mda-mb-435.
For `C[C@]12C(=O)OC[C@@]3(CC[C@@H]1O)[C@@H]1CC(=O)c4ccoc4[C@@H]1C[C@@H](O)[C@H]32`, the IC50 result is reported as “Not Active”.
On the same count and under the same terms, under `COc1cc2c(c3occc13)[C@@H](O)[C@H]1OC(=O)[C@]3(C)[C@H]1[C@]21CCC3(O)OC1` stands “Not Active”; under `C[C@]12C(=O)O[C@@H]3Cc4c(cc(O)c5ccoc45)[C@@]4(CCC1(O)OC4)[C@@H]32`, “Not Active”; under `C[C@@]12C(=O)CC[C@]3(C)[C@@H]4CC[C@@]5(C)[C@@H](O)CO[C@H]5C4=C[C@@H](OC1=O)[C@@H]23`, “Not Active”.

In a further experiment the test system is MDA-MB-231. Briefly: Cytotoxicity against human MDA-MB-231 cells after 72 hrs by cell proliferation assay.
Conditions: not given
In kind it is functional, cell-based. In short, it runs like this: as §1
As for `C[C@]12C(=O)OC[C@@]3(CC[C@@H]1O)[C@@H]1CC(=O)c4ccoc4[C@@H]1C[C@@H](O)[C@H]32`, the IC50 entry is listed as “Not Active”.
The same measure, in the same setting: under `CO[C@@]12OC[C@@H](O)[C@]1(C)CC[C@@H]1C2=C[C@H]2OC(=O)[C@]3(C)[C@H]2[C@]12CCC3(O)OC2` stands “Not Active”; under `COc1cc2c(c3occc13)[C@@H](O)[C@H]1OC(=O)[C@]3(C)[C@H]1[C@]21CCC3(O)OC1`, “Not Active”.
Consider `C[C@]12C(=O)O[C@@H]3Cc4c(cc(O)c5ccoc45)[C@@]4(CCC1(O)OC4)[C@@H]32`, for which the IC50 result is on record as “Not Active”.
In the case of `C[C@@]12C(=O)CC[C@]3(C)[C@@H]4CC[C@@]5(C)[C@@H](O)CO[C@H]5C4=C[C@@H](OC1=O)[C@@H]23`, the half-inhibitory concentration (IC50) entry is given as “Not Active”.

Test system in the next experiment: not listed separately
Briefly: Cytotoxicity against human OVCAR3 cells after 72 hrs by cell proliferation assay. It counts as functional, cell-based. The note with it: ovcar-3. The gist of the method:
as §1
For the compound `C[C@]12C(=O)OC[C@@]3(CC[C@@H]1O)[C@@H]1CC(=O)c4ccoc4[C@@H]1C[C@@H](O)[C@H]32`, the IC50 entry is recorded as “Not Active”.
Same read-out and setting: under `CO[C@@]12OC[C@@H](O)[C@]1(C)CC[C@@H]1C2=C[C@H]2OC(=O)[C@]3(C)[C@H]2[C@]12CCC3(O)OC2` stands “Not Active”.
Same read-out and setting: under `COc1cc2c(c3occc13)[C@@H](O)[C@H]1OC(=O)[C@]3(C)[C@H]1[C@]21CCC3(O)OC1` stands “Not Active”; under `C[C@]12C(=O)O[C@@H]3Cc4c(cc(O)c5ccoc45)[C@@]4(CCC1(O)OC4)[C@@H]32`, “Not Active”; under `C[C@@]12C(=O)CC[C@]3(C)[C@@H]4CC[C@@]5(C)[C@@H](O)CO[C@H]5C4=C[C@@H](OC1=O)[C@@H]23`, “Not Active”.

The term IC50 denotes the midpoint of a concentration-inhibition curve.
